Assay results as given in ChEMBL document CHEMBL1138914, “Design, synthesis, and structure-activity relationships of novel 2-substituted pyrazinoylguanidine epithelial sodium channel blockers: drugs for cystic fibrosis and chronic bronchitis” (J Med Chem, 2006).

test system: Epithelial cell; assay: Recovery of short-circuit current in dog primary bronchial epithelial cells; format: functional, Canis lupus familiaris
Summary of the method: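 Canine primary bronchial epithelial monolayers in modified Ussing chambers, KRB pH 7.4, 37 °C, voltage clamped to 0 mV. After a full apical concentration-effect series, the mucosal bath was replaced with KRB three consecutive times. Short-circuit current was read 3 min after the third wash and expressed as percent of starting (basal) current.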

Q: How did the Activity turn out when `N/C(=N\C(=O)c1nc(Cl)c(N)nc1N)NCCCCCCc1ccccc1` was run?
A: 12%

Q: How did the Activity turn out when `N/C(=N\C(=O)c1nc(Cl)c(N)nc1N)NCCCCc1ccccc1OCCO` was run?
A: 21%

Q: With `N/C(=N\C(=O)c1nc(Cl)c(N)nc1N)NCCCCc1ccc(OCC(=O)O)cc1` as the molecule, how does the Activity read?
A: 79%

Q: How did the Activity turn out when `COc1ccc(CCCCC/N=C(\N)NC(=O)c2nc(Cl)c(N)nc2N)cc1` was run?
A: 5.5%

Q: How did the Activity turn out when `N/C(=N\C(=O)c1nc(Cl)c(N)nc1N)NCCCCc1ccc(OC[C@H](O)CO)cc1` was run?
A: 25%

Q: For `N/C(=N\C(=O)c1nc(Cl)c(N)nc1N)NCCCCc1ccccc1`, which Activity is on record?
A: 16%

Q: `N/C(=N\C(=O)c1nc(Cl)c(N)nc1N)NCCc1ccc(O)cc1` was tested. Which Activity did it give?
A: 65%

Q: With `N/C(=N\C(=O)c1nc(Cl)c(N)nc1N)NCCCCCCCCc1ccccc1` as the molecule, how does the Activity read?
A: 12%

Q: With `N/C(=N\C(=O)c1nc(Cl)c(N)nc1N)NCCCCc1ccc(O)cc1` as the molecule, how does the Activity read?
A: 24%

Q: How did the Activity turn out when `CCCCCC/N=C(\N)NC(=O)c1nc(Cl)c(N)nc1N` was run?
A: 24%

Q: With `COc1ccc(CCC/N=C(\N)NC(=O)c2nc(Cl)c(N)nc2N)cc1` as the molecule, how does the Activity read?
A: 57%

Q: `CCCCCCCC/N=C(\N)NC(=O)c1nc(Cl)c(N)nc1N` was tested. Which Activity did it give?
A: 7%

Q: For `N/C(=N\C(=O)c1nc(Cl)c(N)nc1N)NCCCCc1ccc(O)c(O)c1`, which Activity is on record?
A: 45%

Q: With `N/C(=N\C(=O)c1nc(Cl)c(N)nc1N)NCCCCc1ccc(OCCO)cc1` as the molecule, how does the Activity read?
A: 29%

Q: With `N/C(=N\C(=O)c1nc(Cl)c(N)nc1N)NCCCCCc1ccc(O)cc1` as the molecule, how does the Activity read?
A: 29%

Q: With `N=C(NC(=O)c1nc(Cl)c(N)nc1N)Nc1ccccc1` as the molecule, how does the Activity read?
A: 15%

Q: With `N/C(=N\C(=O)c1nc(Cl)c(N)nc1N)NCCCCc1cccc(OCCO)c1` as the molecule, how does the Activity read?
A: 30%

Q: For `N/C(=N\C(=O)c1nc(Cl)c(N)nc1N)NCCc1ccccc1`, which Activity is on record?
A: 21%

Q: How did the Activity turn out when `N/C(=N\C(=O)c1nc(Cl)c(N)nc1N)NCCCCc1ccccc1OCC(O)CO` (configuration not stated) was run?
A: 63%

Q: Which Activity does the source give for `N/C(=N\C(=O)c1nc(Cl)c(N)nc1N)NCCCc1ccccc1` here?
A: 23%

Q: With `COc1ccc(COCC/N=C(\N)NC(=O)c2nc(Cl)c(N)nc2N)cc1` as the molecule, how does the Activity read?
A: 72%

Q: How did the Activity turn out when `N/C(=N\C(=O)c1nc(Cl)c(N)nc1N)NCCCc1ccc(O)cc1` was run?
A: 65%

Q: Which Activity does the source give for `N/C(=N\C(=O)c1nc(Cl)c(N)nc1N)NCCCOc1ccc(O)cc1` here?
A: 73%

Q: With `N/C(=N\C(=O)c1nc(Cl)c(N)nc1N)NCCCCc1ccc(N)cc1` as the molecule, how does the Activity read?
A: 36%

Q: For `N/C(=N\C(=O)c1nc(Cl)c(N)nc1N)NCCCCc1ccc(OCCCO)cc1`, which Activity is on record?
A: 17%

Q: Which Activity does the source give for `N/C(=N\C(=O)c1nc(Cl)c(N)nc1N)NCCCCc1ccc(OC[C@@H](O)CO)cc1` here?
A: 18%

Q: Which Activity does the source give for `N/C(=N\C(=O)c1nc(Cl)c(N)nc1N)NCCCCc1cccc(OCC(O)CO)c1` (configuration not stated) here?
A: 37%

Q: With `N/C(=N\C(=O)c1nc(Cl)c(N)nc1N)NCCCCc1ccc(C(=O)O)cc1` as the molecule, how does the Activity read?
A: 65%

Q: For `COc1ccc(OCCC/N=C(\N)NC(=O)c2nc(Cl)c(N)nc2N)cc1`, which Activity is on record?
A: 25%

Q: Which Activity does the source give for `N/C(=N\C(=O)c1nc(Cl)c(N)nc1N)NCCCCc1ccc(CO)cc1` here?
A: 20%

Q: How did the Activity turn out when `N/C(=N\C(=O)c1nc(Cl)c(N)nc1N)NCCCCCc1ccccc1` was run?
A: 6%

Q: With `N/C(=N\C(=O)c1nc(Cl)c(N)nc1N)NCCO` as the molecule, how does the Activity read?
A: 77%

Q: `COc1ccc(CCCC/N=C(\N)NC(=O)c2nc(Cl)c(N)nc2N)cc1` was tested. Which Activity did it give?
A: 19%

Q: How did the Activity turn out when `N/C(=N\C(=O)c1nc(Cl)c(N)nc1N)NCCCCc1ccccc1O` was run?
A: 11%

Q: For `N/C(=N\C(=O)c1nc(Cl)c(N)nc1N)NCCCCc1ccc(OCCC(=O)O)cc1`, which Activity is on record?
A: 65%

Q: How did the Activity turn out when `COC(=O)c1ccc(CCCC/N=C(\N)NC(=O)c2nc(Cl)c(N)nc2N)cc1` was run?
A: 13%

Q: How did the Activity turn out when `N/C(=N\C(=O)c1nc(Cl)c(N)nc1N)NCCCCc1cccc(O)c1` was run?
A: 14%

Q: For `N/C(=N\C(=O)c1nc(Cl)c(N)nc1N)NCCCCc1ccc(OC2O[C@H](C(=O)O)[C@@H](O)[C@H](O)[C@H]2O)cc1` (some centres not stated), which Activity is on record?
A: 86%

Q: `N/C(=N\C(=O)c1nc(Cl)c(N)nc1N)NCCCCc1ccc(OS(=O)(=O)O)cc1` was tested. Which Activity did it give?
A: 53%

Q: `N/C(=N\C(=O)c1nc(Cl)c(N)nc1N)NCCCCc1ccc(OCC(O)CO)cc1` (configuration not stated) [552-02 FREE BASE] was tested. Which Activity did it give?
A: 20%

Q: With `N=C(N)NC(=O)c1nc(Cl)c(N)nc1N` [AMILORIDE] as the molecule, how does the Activity read?
A: 96%

Q: For `N/C(=N\C(=O)c1nc(Cl)c(N)nc1N)NCc1ccccc1` [BENZAMIL], which Activity is on record?
A: 47%
